Sampled rows, rich in hits. Any-hit rate of the full collection: about 2.5%.
SENP6 inh = blocks the human protease SENP6. inhibition, % at 10 µM. Recombinant SENP6 catalytic domain, aminoluciferin luminescence. Q9GZR1. actives 1.8% (n = 330,000). AID 2599;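 active = inhibition above about 50% at the single tested dose, limit read from the data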;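 note: plate controls were DMSO wells with enzyme for no effect and DMSO wells lacking enzyme for full effect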
SENP1 inh = inhibitors of human SENP1 SUMO protease catalytic domain | Q9P0U3 | recombinant SENP1 catalytic domain, CyPet-SUMO1-YPet FRET cleavage | inhibition, % at 10 µM | actives 0.21% (n = 360,000);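 active = inhibition at least 30% at 10 µM, raw YFP signal under a set limit, fluorescence ratio 0.5 to 1.5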;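 note: 0% = enzyme with DMSO and 100% = no enzyme wells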
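Test system: recombinant human SENP1 catalytic domain, His6-tagged / Medium: pH 8 Tris buffer with EDTA, NaCl, BME, BSA, NP40, catalase / Also added: SUMO1 FRET substrate flanked by Cypet and Ypet, 25 nM / Times: 50 min reaction at room temperature / Signal: FRET, CFP and YFP emission / Control set: no-enzyme low control and enzyme-plus-DMSO high control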
SENP8 block-1 = inhibitors of human SENP8 protease; actives 0.64% (n = 360,000); inhibition, % at 20 µM; recombinant SENP8, Nedd8 substrate fluorescence; AID 602440; in the data active = inhibition mostly above about 40%, no sharp cut-off; inactive = mostly below about 27%
Target sequence (Q96LD8 whole entry, looked up): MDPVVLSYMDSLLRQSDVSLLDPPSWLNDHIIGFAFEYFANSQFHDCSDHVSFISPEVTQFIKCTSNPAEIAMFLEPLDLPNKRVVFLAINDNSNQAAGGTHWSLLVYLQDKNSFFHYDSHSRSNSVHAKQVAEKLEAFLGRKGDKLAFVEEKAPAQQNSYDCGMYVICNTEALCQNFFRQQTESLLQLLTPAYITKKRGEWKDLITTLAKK
SENP7 inh = inhibitors of human SENP7 protease; actives 1.5% (n = 330,000); AID 434973; recombinant SENP7, Z-RLRGG-aminoluciferin luminescence, 40 min; inhibition, % at 5 µM;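 active = inhibition above about 50% at the single test dose, limit read from the data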;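 note: plate controls were DMSO with enzyme for no effect and no enzyme buffer wells for full effect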
SENP8 block-2 = SENP8 protease inhibition. Q96LD8. purified SENP8, Z-RLRGG-aminoluciferin cleavage, luminescence. inhibition, % at 10 µM. actives 1.2% (n = 330,000); in the data active = inhibition above about 50%
SENP8 conf = confirmation of human SENP8 protease inhibitors. AID 488912. actives 40% (n = 6,200). shares compounds with SENP7 inh. inhibition, % at 12.5 µM. Recombinant SENP8, Z-RLRGG-aminoluciferin luminescence, 60 min;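 active = mean inhibition across replicates above about 50%, limit read from the data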
SENP6 conf = confirmation of human SENP6 protease inhibitors | shares compounds with SENP7 inh | recombinant SENP6, Z-RLRGG-aminoluciferin luminescence | inhibition, % at 12.5 µM | actives 58% (n = 6,200) | AID 488915
SENP7 confirm = human SENP7 inhibition, confirmed. shares compounds with SENP7 inh. recombinant SENP7, Z-RLRGG-aminoluciferin luminescence, 40 min. inhibition, % at 12.5 µM. actives 69% (n = 6,200)
Casp3 select = inhibits human caspase-3 in SENP selectivity test. actives 60% (n = 6,200). shares compounds with SENP7 inh. purified caspase-3, Z-DEVD-aminoluciferin luminescence, 60 min. inhibition, % at 12.5 µM. AID 488918;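 active = mean inhibition above about 50%, limit read from the data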;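 note: plate controls were enzyme with DMSO for no effect and wells without caspase-3 for full effect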
Target sequence (P42574 28-227 limits assumed): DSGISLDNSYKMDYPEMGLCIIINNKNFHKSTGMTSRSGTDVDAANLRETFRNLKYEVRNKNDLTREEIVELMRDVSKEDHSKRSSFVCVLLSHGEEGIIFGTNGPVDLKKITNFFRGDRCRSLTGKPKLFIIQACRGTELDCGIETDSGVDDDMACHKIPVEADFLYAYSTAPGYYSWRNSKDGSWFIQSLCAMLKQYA
Luc interf = interferes with luciferase luminescence in SENP counter-screen | shares compounds with SENP7 inh | Pre-incubated SENP8/Z-RLRGG-aminoluciferin, luciferase luminescence interference | inhibition, % at 12.5 µM | actives 39% (n = 6,200) | AID 488919;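 active = mean inhibition above about 50% when retested at one dose, limit read from the data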;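 note: plate controls were DMSO wells with completed reaction for no effect and substrate without enzyme for full effect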
Starred values were filed as active, the others as inactive; i = inactive; . = not tested or not shown.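 Rule for the calls, unless noted: active = mean inhibition above about 50% in the one-dose retest (limit read from the data); inactive = the rest.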

SMILES	SENP6 inh	SENP1 inh	SENP8 block-1	SENP7 inh	SENP8 block-2	SENP8 conf	SENP6 conf	SENP7 confirm	Casp3 select	Luc interf
c1ccc(-c2noc(-c3ccccc3-c3ccccc3)n2)cc1	-7	-1	15	3	-6	.	.	.	.	.
O=C(Nc1nc2ccccc2[nH]1)c1ccc(OC(F)F)cc1	95*	12	3	96*	89*	81*	93*	101*	95*	62*
COc1ccc2[nH]c3c(NCCCOC(C)C)ncnc3c2c1	93*	-3	-267	96*	90*	90*	93*	101*	96*	93*
Cc1cc(NC2CCCC2)n2ncc(-c3ccccc3)c2n1	77*	1	-314	83*	71*	80*	84*	93*	62*	32
CCOC(=O)c1cnc2c(-c3ccccc3)cnn2c1N	-46	2	-293	72*	6	12	19	10	13	1
CC1CCN(c2ccccc2NC(=O)c2ccc([N+](=O)[O-])o2)CC1	0	1	15	-14	-8	.	.	.	.	.
Cc1cccc(C(=O)Nc2sc3c(c2C(=O)O)CCC3)c1	99*	2	-94	87*	96*	96*	96*	100*	95*	94*
CCC(=O)N(C1=C(NC)C(=O)c2ccccc2C1=O)C(C)C	87*	-1	59*	33	3	28	50	23	40	1
c1ccc(-c2cn3c4c(sc3n2)CCCC4)cc1	97*	2	15	-6	96*	90*	95*	103*	95*	29
O=C(CSc1nnc(NC(=O)C2CC2)s1)NCc1ccccc1	0	0	7	2	-6	.	.	.	.	.
CC(=O)Nc1ccc(N=NC2C(=O)N(C(N)=S)N=C2C)cc1 (centres undefined)	70*	2	28	63*	61*	64*	64*	90*	90*	25
CCN1CCN(c2ncnc3sc(C)c(-c4ccccc4)c23)CC1	-13	-4	6	-6	3	.	.	.	.	.
COc1ccc2[nH]c(C(=O)Nc3ccc(C)c(F)c3)cc2c1	-36	1	-282	1	-3	.	.	.	.	.
O=C(C[C@H]1CC[C@H]2[C@@H](COC[C@H](O)CN2Cc2ccccc2)O1)NCCCN1CCOCC1	.	2	15	.	.	.	.	.	.	.
CC(C)C(=O)Nc1ccc2nn(-c3ccc(F)cc3)nc2c1	71*	-68	-436	85*	53*	16	31	66*	26	8
O=C(CCN1C(=O)/C(=C/c2ccc(F)cc2)SC1=S)N[C@@H](CO)Cc1ccccc1	28	1	23	7	6	.	.	.	.	.
Cc1ccnc(NC(=O)c2cccs2)c1	54*	-3	14	57*	38	51*	51*	84*	86*	62*
COc1ccc(C(C)=O)c(Oc2nc(CN3CCOCC3)nc3scc(-c4cccs4)c23)c1	-6	0	8	-5	-5	.	.	.	.	.
Cc1ccc(S(=O)(=O)Nc2ccc(NC(=O)c3cccnc3)cc2)cc1	1	1	12	0	-2	.	.	.	.	.
COc1ccc(NC(=O)COC(=O)c2cc(C)oc2C)c([N+](=O)[O-])c1	-4	8	15	-5	-4	.	.	.	.	.
CCS(=O)(=O)c1nc(S(=O)(=O)c2ccc(C)cc2)c(NCCCN2CCOCC2)s1	-4	4	9	-1	4	.	.	.	.	.
CN(C)c1ccc(N=Cc2nc(-c3ccccc3)oc2OC(=O)c2cccc(Cl)c2)cc1	64*	-26	25	72*	-11	6	5	-1	26	8
CN=C1S/C(=C\c2ccc(N3CCOCC3)c(F)c2)C(=O)N1C	-17	-74	-274	12	-7	.	.	.	.	.
COc1cccc(/C=C/C(=O)c2ccc3c(c2)OCO3)c1OC	11	-1	10	-2	-4	.	.	.	.	.
Nc1c2c(nc3sc4c(c13)CCCCC4)CCCCC2	73*	0	2	74*	57*	25	23	39	19	3
SMILES	SENP6 inh	SENP1 inh	SENP8 block-1	SENP7 inh	SENP8 block-2	SENP8 conf	SENP6 conf	SENP7 confirm	Casp3 select	Luc interf
COc1cccc(C(C)(O)c2nc(-c3cccc(NC(C)=O)c3)cs2)c1 (centres undefined)	.	0	4	.	.	.	.	.	.	.
O=C(Nc1ccc2c(c1)OCCO2)c1cccc(C(=O)Nc2ccc3c(c2)OCCO3)c1	4	1	14	-3	5	.	.	.	.	.
Cc1nc(/C(N)=N/OC(=O)c2cccc(Cl)c2)c(C(F)(F)F)o1	-7	3	10	4	-7	.	.	.	.	.
COc1cccc(CNC(=O)c2ccc(COc3ccccc3)cc2)c1	-7	0	11	-12	-7	.	.	.	.	.
N=C1/C(=C/c2ccc(-c3cccc(C(=O)O)c3)o2)C(=O)N=C2SC=C(c3ccccc3)N12	65*	-23	-30	11	46	26	-1	-8	3	4
COC(=O)CSc1nnc(C2COc3ccccc3O2)n1-c1ccccc1 (centres undefined)	-4	1	10	76*	-1	-8	-1	-5	-3	-5
Cc1cccc(N(CC(=O)N/N=C/c2ccc(C(=O)O)cc2)S(=O)(=O)c2ccccc2)c1C	-16	1	7	-3	-3	.	.	.	.	.
Nc1ccc(-c2nc3ccccc3s2)cn1	79*	-6	-294	69*	66*	75*	73*	91*	78*	48
O=C(Nc1ccc(C(=O)N2CCCCC2)cc1)C1=CSCCO1	79*	1	4	81*	68*	78*	74*	91*	91*	77*
Fc1cccc(NC(=S)Nc2cccc3ccccc23)c1	57*	-7	-393	29	28	-22	-16	-9	-11	-5
Cc1ccc(C(=O)Nc2nccs2)cc1	-8	-2	-258	41	20	.	.	.	.	.
Cc1ccc(C)c(-c2nc3cc(N)ccc3o2)c1	55*	-60	-413	17	30	27	27	69*	26	50*
O=C(COc1cc2oc(=O)c3c(c2cc1Cl)CCC3)Nc1cccnc1	23	-4	-71	67*	1	13	8	16	15	3

Compound activity: PubChem BioAssay, Sanford-Burnham Center for Chemical Genomics
